Source: PubChem
This is a sample that favours compounds with a hit; in the whole collection about 8.4% have one here.
Cav3 T inh: inhibitors of human Cav3.2 T-type calcium channel. B-score at 10 µM. hit rate 4% among 100,000. Cav3.2-expressing cells, Fluo-4 calcium fluorescence FDSS; hits give low values. O95180;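 active means single-dose well whose peak fluorescence ratio is a statistical outlier from its plate by either plate-standardised score or position-corrected B-score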
PostGolgi yeast: growth inhibition of a yeast mutant, post-Golgi transport screen; post-Golgi transport phenotypic cell assay; inhibition, % at 10 µM; hit rate 0.9% among 98,000;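 further: yeast cells grown in 1536-well plates; yeast grown about 18 h at 30C before absorbance read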
Ecoli WT expand: E. coli BW25113 growth inhibition, expanded screen; OD600 absorbance; growth inhibition, % at 100 µM; hit rate 0.15% among 98,000;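 active means growth inhibition above about 50% at one test dose, limit read from the data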;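 further: growth measured after 20 h incubation at 37 °C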
tolC growth inh: blocks growth of E. coli BW25113 tolC mutant; AID 573; hit rate 2.2% among 65,000; OD615; growth inhibition, % at 10 µM (by protocol);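 active means growth inhibition at or above a cutoff equal to the mean over every tested compound plus 3 SD, cut at about 60% in these data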;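 further: growth measured after 20 h incubation at 37 °C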
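Test system: tolC-deleted E. coli BW25113 | Medium: LB with kanamycin 50 µg/mL | Compound dosing: Single concentration, 10 µM final per compound | Schedule: 37 °C, 20 h exposure | Measured by: OD at 615 nm | Evaluation: Percent growth inhibition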
PostGolgi ctrl: growth of the yeast control strain, post-Golgi counter-screen; efflux-deficient yeast background strain, growth absorbance A615, 16 h; inhibition, % at 10 µM; hit rate 5% among 98,000; AID 738
Starred values were filed as active, the others as inactive; nt = no result shown. Unless noted, no stated cut-off is given here; in the data, active means inhibition above about 30%; inactive means the rest.

SMILES	Cav3 T inh	PostGolgi yeast	Ecoli WT expand	tolC growth inh	PostGolgi ctrl
CCCOC(=O)c1c(N)n(Cc2cccs2)c2nc3ccccc3nc12	-1.6	2	-9	nt	48*
CC(C)OCCCNC(=O)c1c(N)n(CC2CCCO2)c2nc3ccccc3nc12 (centres undefined)	-4.5*	6	-1	23	14
CCOC(=O)C1=C(N)OC2=C(C(=O)CCC2)C12C(=O)N1c3c(ccc(C)c32)C(C)=CC1(C)C (centres undefined)	-8.3*	-1	-5	70*	20
O=C(Cc1ccccc1)Oc1ccccc1N1C(=O)CCC1=O	0.04	0	2	-11	0
O=c1c2ccccc2nc(N2CCCC2)n1-c1ccc(Cl)cc1	-4.6*	-3	-3	30	18
CCOCCCNC(=O)CN1C2CCC1CC(O)(c1ccc(OC)cc1)C2 (centres undefined)	0.65	9	-5	-6	4
CCCNC(=O)c1c(N)n(CC2CCCO2)c2nc3ccccc3nc12 (centres undefined)	-6.2*	9	12	0	33*
O=C(O)C1CN2CCC1CC2 (centres undefined)	0.22	0	-12	-12	-3
CC1CCC(C(=O)NC(C(=O)N2CCC3(CC2)OCCO3)C(C)C)CC1 (centres undefined)	nt	1	7	-9	3
Cc1ccc(-n2nc(C)c3c2NC(=O)CSC3c2ccc3c(c2)OCO3)cc1 (centres undefined)	-8.4*	1	0	8	0
CCC(C)N1C(=O)NC(=O)C2(Cc3c(ccc4ccccc34)N(C)C2)C1=O (centres undefined)	-3.3	3	3	50	33*
CCCCC1(CCCC)C(=O)NC(=Nc2cccc(C)c2)NC1=O	-0.97	47*	5	nt	7
COC(=O)C1=C(c2cc3ccccc3s2)C[C@@H]2CC[C@H]1N2C(=O)NCCS(C)=O (some centres undefined)	-0.93	nt	nt	nt	nt
COCCCn1c(N)c(C(=O)NCCC(C)C)c2nc3ccccc3nc21	-3.9	3	4	18	32*
CCN(c1ccc(C(O)(C(=O)OC)C(F)(F)F)cc1)S(=O)(=O)c1ccccc1 (centres undefined)	-2.9*	4	0	18	-5
CCOC(=O)c1c(NC(=O)C(c2ccccc2)c2ccccc2)sc2c1C1CCN2CC1	-4.1*	2	-7	nt	11
Nc1c(C(=O)NCCCc2ccccc2)c2nc3ccccc3nc2n1Cc1cccs1	0.15	16	-8	nt	14
Cn1c2ccccc2c2cnn(CC(=O)N3CCC4(CC3)OCCO4)c(=O)c21	nt	3	-3	nt	4
COc1ccc2c(c1)CC1(CN2C)C(=O)NC(=O)N(CCc2ccccc2)C1=O (centres undefined)	-0.25	1	8	-7	-12
CCOC(=O)c1cc(C(O)(C(=O)OC)C(F)(F)F)c(/N=C/N(C)C)o1 (centres undefined)	0.17	-8	-1	nt	-3
Clc1cccc(Cl)c1CN1CCN(c2ccccc2)CC1	nt	-20	0	nt	11
O=c1[nH]c(=O)n(CCC2=CCCCC2)c(O)c1C=NCc1cccnc1	nt	-4	-15	-11	8
CCCCCn1c(N)c(C(=O)NCCN2CCOCC2)c2nc3ccccc3nc21	nt	1	10	17	12
Cc1nn(C)c(C)c1P(=S)(c1c(C)nn(C)c1C)N(C)C	0.2	10	-1	-14	40*
Cc1cc(N2C(=O)C3CCCN3C2c2sccc2C)no1 (centres undefined)	0.54	36*	0	-26	-5
SMILES	Cav3 T inh	PostGolgi yeast	Ecoli WT expand	tolC growth inh	PostGolgi ctrl
CCOC(=O)c1c(NC(=O)c2c(N)n(CCCOC)c3nc4ccccc4nc23)sc2c1CCCC2	0.2	-19	-12	nt	-1
CC(C)OC(=O)c1c(N)n(CC2CCCO2)c2nc3ccccc3nc12 (centres undefined)	0.47	7	2	16	27
O=P(OCC(F)(F)C(F)F)(N1CCOCC1)N1CCOCC1	0.044	-2	4	-23	8
CCCCC12CNCC(C)(CNC1)C2=O	-0.13	10	10	-17	-2
Cc1ccc(Cn2nnnc2CN2CCC(n3nnc4cc(C(F)(F)F)ccc43)CC2)cc1	-2.9	12	-2	60	62*
CN(C)P(=O)(C(Cl)=C(N1CCCCC1)N1CCCCC1)N(C)C	-0.54	1	5	5	-5
C/C=C1\CN2[C@H]3C[C@@]45c6ccccc6N(C)[C@H]4[C@@H]2CC1C3[C@H]5O (some centres undefined)	-4.6*	nt	nt	nt	nt
